Results reported in ChEMBL document CHEMBL4354843, “Structure-Based Design of a Potent and Selective Covalent Inhibitor for SRC Kinase That Targets a P-Loop Cysteine” (J Med Chem, 2020).

Key:
[1] = tested on: Proto-oncogene tyrosine-protein kinase receptor Ret (Homo sapiens), P07949 [V804M]; assay: Binding affinity to human partial length RET V804M mutant (E713 to D1014 residues) expressed in bacterial expression system assessed as residual binding level at 1 uM by Kinomescan method relative to control
Method in brief: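 KinomeScan active site-directed competition binding panel (468 kinases), compound tested at 1 μM. Result expressed as remaining kinase signal versus DMSO control (percent of control).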

[2] = target: Serine/threonine-protein kinase PAK 1 (Homo sapiens) (UniProt Q13153); assay: Binding affinity to wild-type human partial length PAK1 (S149 to H545 residues) expressed in bacterial expression system assessed as residual binding level at 1 uM by Kinomescan method relative to control
[3] = target: Serine/threonine-protein kinase RIO3 (Homo sapiens) (UniProt O14730); assay: Binding affinity to wild-type human full length RIOK3 (M1 to E519 residues) expressed in bacterial expression system assessed as residual binding level at 1 uM by Kinomescan method relative to control
Method in brief: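 Active-site-directed competition binding screen across a 468-kinase panel, run with the test compound at 1 μM. The read-out is the kinase signal remaining relative to a DMSO control, reported as a percentage. […]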

[4] = target: Ribosomal protein S6 kinase alpha-6 (Homo sapiens) (UniProt Q9UK32); assay: Binding affinity to wild-type human partial length N- terminal RSK4 kinase domain 1 (M1 to E397 residues) expressed in mammalian expression system assessed as residual binding level at 1 uM by Kinomescan method relative to control
Method in brief: (§1)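 Active-site-directed competition binding panel of 468 kinases (KinomeScan), compound at 1 μM. The read-out is kinase remaining bound, given as a percentage of the DMSO control. […]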

[5] = target: Ribosomal protein S6 kinase alpha-4 (Homo sapiens) (UniProt O75676); assay: Binding affinity to wild-type human partial length C-terminal RPS6KA4 kinase domain 2 (M375 to T705 residues) expressed in mammalian expression system assessed as residual binding level at 1 uM by Kinomescan method relative to control
[6] = target: Calcium/calmodulin-dependent protein kinase type II subunit gamma (Homo sapiens) (UniProt Q13555); assay: Binding affinity to wild-type human partial length CAMK2G (R9 to A303 residues) expressed in bacterial expression system assessed as residual binding level at 1 uM by Kinomescan method relative to control
[7] = target: Testis-specific serine/threonine-protein kinase 3 (Homo sapiens) (UniProt Q96PN8); assay: Binding affinity to wild-type human full length TSSK3 (M1 to T268 residues) expressed in mammalian expression system assessed as residual binding level at 1 uM by Kinomescan method relative to control
Method in brief: (§2)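 KinomeScan, an active site-directed competition binding panel of 468 kinases. The test compound was at 1 μM. The readout is remaining kinase binding as a percentage of the DMSO control. Scores above 35% were treated as weak binding and not listed.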

[8] = target: Casein kinase I isoform gamma-3 (Homo sapiens) (UniProt Q9Y6M4); assay: Binding affinity to wild-type human full length CSNK1G3 (M1 to K447 residues) expressed in bacterial expression system assessed as residual binding level at 1 uM by Kinomescan method relative to control
Method in brief: (§3)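 Active-site-directed KinomeScan competition binding panel covering 468 kinases, compound tested at 1 μM. Each readout is the kinase signal remaining with compound, expressed as a percentage of the DMSO control. […]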

[9] = target: Mitogen-activated protein kinase kinase kinase kinase 3 (Homo sapiens) (UniProt Q8IVH8); assay: Binding affinity to wild-type human partial length MAP4K3 (M1 to D301 residues) expressed in bacterial expression system assessed as residual binding level at 1 uM by Kinomescan method relative to control
[10] = target: Ephrin type-B receptor 3 (Homo sapiens) (UniProt P54753); assay: Binding affinity to wild-type human partial length EPHB3 (Q599 to T928 residues) expressed in bacterial expression system assessed as residual binding level at 1 uM by Kinomescan method relative to control; method in brief: as §1
[11] = target: Rhodopsin kinase GRK7 (Homo sapiens) (UniProt Q8WTQ7); assay: Binding affinity to wild-type human full length GRK7 (M1 to L553 residues) expressed in mammalian expression system assessed as residual binding level at 1 uM by Kinomescan method relative to control; method in brief: as §3
[12] = target: Vascular endothelial growth factor receptor 3 (Homo sapiens) (UniProt P35916); assay: Binding affinity to wild-type human partial length FLT4 (E821 to E1196 residues) expressed in bacterial expression system assessed as residual binding level at 1 uM by Kinomescan method relative to control
[13] = target: Macrophage colony-stimulating factor 1 receptor (Homo sapiens) (UniProt P07333); assay: Binding affinity to wild-type human partial length CSF1R (I564 to S939 residues) expressed in bacterial expression system assessed as residual binding level at 1 uM by Kinomescan method relative to control; method in brief: as §1
[14] = target: Protein kinase C delta type (Homo sapiens) (UniProt Q05655); assay: Binding affinity to wild-type human partial length PRKCD (Q328 to D676 residues) expressed in bacterial expression system assessed as residual binding level at 1 uM by Kinomescan method relative to control
[15] = target: Ephrin type-A receptor 3 (Homo sapiens) (UniProt P29320); assay: Binding affinity to wild-type human partial length EPHA3 (D604 to K889 residues) expressed in bacterial expression system assessed as residual binding level at 1 uM by Kinomescan method relative to control; method in brief: as §1
[16] = target: Insulin-like growth factor 1 receptor (Homo sapiens) (UniProt P08069); assay: Binding affinity to wild-type human partial length IGF1R (L972 to D1294 residues) expressed in bacterial expression system assessed as residual binding level at 1 uM by Kinomescan method relative to control
[17] = target: Angiopoietin-1 receptor (Homo sapiens) (UniProt Q02763); assay: Binding affinity to wild-type human partial length TIE2 (N804 to T1112 residues) expressed in bacterial expression system assessed as residual binding level at 1 uM by Kinomescan method relative to control
[18] = target: MAP/microtubule affinity-regulating kinase 3 (Homo sapiens) (UniProt P27448); assay: Binding affinity to wild-type human full length MARK3 (M1 to L729 residues) expressed in bacterial expression system assessed as residual binding level at 1 uM by Kinomescan method relative to control; method in brief: as §2
[19] = target: Cyclin-dependent kinase-like 1 (Homo sapiens) (UniProt Q00532); assay: Binding affinity to wild-type human full length CDKL1 (M1 to I358 residues) expressed in mammalian expression system assessed as residual binding level at 1 uM by Kinomescan method relative to control; method in brief: as §2
[20] = target: Serine/threonine-protein kinase Chk1 (Homo sapiens) (UniProt O14757); assay: Binding affinity to wild-type human partial length CHEK1 (M1 to G289 residues) expressed in bacterial expression system assessed as residual binding level at 1 uM by Kinomescan method relative to control
[21] = target: Serine/threonine-protein kinase STK11 (Homo sapiens) (UniProt Q15831); assay: Binding affinity to wild-type human full length LKB1 (M1 to Q433 residues) expressed in bacterial expression system assessed as residual binding level at 1 uM by Kinomescan method relative to control; method in brief: as §3

Chain of Mitogen-activated protein kinase kinase kinase kinase 3 (Homo sapiens) (Q8IVH8 whole entry, the tested form may be a part): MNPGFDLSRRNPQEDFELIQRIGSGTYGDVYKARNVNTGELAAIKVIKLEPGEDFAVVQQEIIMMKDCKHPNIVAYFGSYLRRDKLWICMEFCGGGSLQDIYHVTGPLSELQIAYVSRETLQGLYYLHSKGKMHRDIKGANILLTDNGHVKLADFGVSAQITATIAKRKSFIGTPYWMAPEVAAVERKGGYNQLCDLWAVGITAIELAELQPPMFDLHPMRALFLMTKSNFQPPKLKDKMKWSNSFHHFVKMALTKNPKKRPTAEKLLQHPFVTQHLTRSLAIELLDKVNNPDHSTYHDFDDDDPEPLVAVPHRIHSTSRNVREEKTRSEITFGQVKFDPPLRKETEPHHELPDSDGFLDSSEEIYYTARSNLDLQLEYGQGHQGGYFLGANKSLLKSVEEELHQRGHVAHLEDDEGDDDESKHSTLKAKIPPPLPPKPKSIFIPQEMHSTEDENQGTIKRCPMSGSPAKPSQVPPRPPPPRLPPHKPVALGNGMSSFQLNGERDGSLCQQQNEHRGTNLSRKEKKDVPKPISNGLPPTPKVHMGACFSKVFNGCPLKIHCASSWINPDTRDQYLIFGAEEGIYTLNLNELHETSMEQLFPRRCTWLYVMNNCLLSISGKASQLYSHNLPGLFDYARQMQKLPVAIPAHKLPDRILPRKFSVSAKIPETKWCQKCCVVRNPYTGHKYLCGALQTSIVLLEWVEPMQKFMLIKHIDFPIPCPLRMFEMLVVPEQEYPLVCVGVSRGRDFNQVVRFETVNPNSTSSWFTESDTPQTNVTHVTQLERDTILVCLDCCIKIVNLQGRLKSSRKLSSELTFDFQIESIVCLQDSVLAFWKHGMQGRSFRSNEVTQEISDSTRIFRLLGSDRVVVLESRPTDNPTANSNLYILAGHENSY
Chain of Rhodopsin kinase GRK7 (Homo sapiens) (Q8WTQ7 whole entry, the tested form may be a part): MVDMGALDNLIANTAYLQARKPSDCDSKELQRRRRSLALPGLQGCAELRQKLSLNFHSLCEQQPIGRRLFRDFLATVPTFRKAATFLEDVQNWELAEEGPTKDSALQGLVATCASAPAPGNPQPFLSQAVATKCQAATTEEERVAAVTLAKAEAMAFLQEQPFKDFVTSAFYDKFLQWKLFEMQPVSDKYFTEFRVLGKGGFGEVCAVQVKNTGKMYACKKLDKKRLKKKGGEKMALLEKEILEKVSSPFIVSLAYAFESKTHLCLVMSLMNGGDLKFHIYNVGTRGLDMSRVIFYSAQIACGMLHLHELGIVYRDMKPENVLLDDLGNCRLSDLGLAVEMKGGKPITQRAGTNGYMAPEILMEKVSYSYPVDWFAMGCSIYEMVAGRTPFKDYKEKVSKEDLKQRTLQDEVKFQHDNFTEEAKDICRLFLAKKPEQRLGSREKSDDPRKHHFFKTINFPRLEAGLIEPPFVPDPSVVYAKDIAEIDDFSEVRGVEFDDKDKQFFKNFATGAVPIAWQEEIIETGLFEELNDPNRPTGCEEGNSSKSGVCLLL
Chain of Ribosomal protein S6 kinase alpha-6 (Homo sapiens) (Q9UK32 whole entry, the tested form may be a part): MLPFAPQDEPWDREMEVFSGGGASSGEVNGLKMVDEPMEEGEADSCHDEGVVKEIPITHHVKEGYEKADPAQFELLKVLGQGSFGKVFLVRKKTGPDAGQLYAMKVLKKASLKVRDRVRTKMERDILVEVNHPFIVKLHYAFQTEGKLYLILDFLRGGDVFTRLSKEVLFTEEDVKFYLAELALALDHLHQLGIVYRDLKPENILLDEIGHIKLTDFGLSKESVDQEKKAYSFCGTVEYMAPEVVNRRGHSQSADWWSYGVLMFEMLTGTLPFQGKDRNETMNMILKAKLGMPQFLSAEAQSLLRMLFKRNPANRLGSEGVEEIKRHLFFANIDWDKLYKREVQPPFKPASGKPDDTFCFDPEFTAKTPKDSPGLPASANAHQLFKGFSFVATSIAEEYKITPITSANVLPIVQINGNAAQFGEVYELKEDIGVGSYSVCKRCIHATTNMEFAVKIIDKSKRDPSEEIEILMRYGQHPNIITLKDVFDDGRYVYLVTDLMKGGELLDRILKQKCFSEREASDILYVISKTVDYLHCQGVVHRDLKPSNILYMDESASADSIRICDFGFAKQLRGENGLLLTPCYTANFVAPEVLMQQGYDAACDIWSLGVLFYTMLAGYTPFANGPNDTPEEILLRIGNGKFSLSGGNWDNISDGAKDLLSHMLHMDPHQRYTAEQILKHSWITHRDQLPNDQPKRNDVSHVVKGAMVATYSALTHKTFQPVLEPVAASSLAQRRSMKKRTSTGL
Chain of Proto-oncogene tyrosine-protein kinase receptor Ret (Homo sapiens), P07949 [V804M] (P07949 whole entry V804M, the tested form may be a part): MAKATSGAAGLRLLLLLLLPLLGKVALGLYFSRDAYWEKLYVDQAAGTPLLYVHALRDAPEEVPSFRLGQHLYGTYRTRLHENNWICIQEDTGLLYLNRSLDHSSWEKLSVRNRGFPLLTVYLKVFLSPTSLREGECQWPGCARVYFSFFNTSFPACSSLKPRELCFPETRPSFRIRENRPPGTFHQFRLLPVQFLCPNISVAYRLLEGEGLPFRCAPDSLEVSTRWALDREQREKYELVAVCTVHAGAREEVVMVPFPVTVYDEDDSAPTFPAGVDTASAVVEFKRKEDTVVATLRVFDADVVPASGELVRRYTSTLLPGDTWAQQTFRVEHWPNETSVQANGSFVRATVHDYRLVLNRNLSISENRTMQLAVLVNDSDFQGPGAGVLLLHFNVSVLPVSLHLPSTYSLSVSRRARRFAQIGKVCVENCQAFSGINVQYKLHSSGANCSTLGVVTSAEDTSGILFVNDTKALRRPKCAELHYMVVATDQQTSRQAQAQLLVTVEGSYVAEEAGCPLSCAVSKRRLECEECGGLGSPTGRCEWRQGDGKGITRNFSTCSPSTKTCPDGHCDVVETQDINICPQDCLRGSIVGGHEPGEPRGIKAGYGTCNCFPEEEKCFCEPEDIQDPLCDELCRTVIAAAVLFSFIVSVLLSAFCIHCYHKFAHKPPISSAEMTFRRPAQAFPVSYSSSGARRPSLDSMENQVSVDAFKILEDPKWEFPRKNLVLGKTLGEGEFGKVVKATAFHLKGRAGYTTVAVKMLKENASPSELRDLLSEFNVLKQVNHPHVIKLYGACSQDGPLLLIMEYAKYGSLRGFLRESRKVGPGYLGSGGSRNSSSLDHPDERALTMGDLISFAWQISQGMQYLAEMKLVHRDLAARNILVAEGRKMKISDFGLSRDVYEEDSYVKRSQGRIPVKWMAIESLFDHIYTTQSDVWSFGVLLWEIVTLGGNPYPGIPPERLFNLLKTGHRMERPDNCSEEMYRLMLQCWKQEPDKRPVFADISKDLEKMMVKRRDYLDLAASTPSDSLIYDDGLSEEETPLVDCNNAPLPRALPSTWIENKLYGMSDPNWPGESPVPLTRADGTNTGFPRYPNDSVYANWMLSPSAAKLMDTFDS
Chain of Vascular endothelial growth factor receptor 3 (Homo sapiens) (P35916 whole entry, the tested form may be a part): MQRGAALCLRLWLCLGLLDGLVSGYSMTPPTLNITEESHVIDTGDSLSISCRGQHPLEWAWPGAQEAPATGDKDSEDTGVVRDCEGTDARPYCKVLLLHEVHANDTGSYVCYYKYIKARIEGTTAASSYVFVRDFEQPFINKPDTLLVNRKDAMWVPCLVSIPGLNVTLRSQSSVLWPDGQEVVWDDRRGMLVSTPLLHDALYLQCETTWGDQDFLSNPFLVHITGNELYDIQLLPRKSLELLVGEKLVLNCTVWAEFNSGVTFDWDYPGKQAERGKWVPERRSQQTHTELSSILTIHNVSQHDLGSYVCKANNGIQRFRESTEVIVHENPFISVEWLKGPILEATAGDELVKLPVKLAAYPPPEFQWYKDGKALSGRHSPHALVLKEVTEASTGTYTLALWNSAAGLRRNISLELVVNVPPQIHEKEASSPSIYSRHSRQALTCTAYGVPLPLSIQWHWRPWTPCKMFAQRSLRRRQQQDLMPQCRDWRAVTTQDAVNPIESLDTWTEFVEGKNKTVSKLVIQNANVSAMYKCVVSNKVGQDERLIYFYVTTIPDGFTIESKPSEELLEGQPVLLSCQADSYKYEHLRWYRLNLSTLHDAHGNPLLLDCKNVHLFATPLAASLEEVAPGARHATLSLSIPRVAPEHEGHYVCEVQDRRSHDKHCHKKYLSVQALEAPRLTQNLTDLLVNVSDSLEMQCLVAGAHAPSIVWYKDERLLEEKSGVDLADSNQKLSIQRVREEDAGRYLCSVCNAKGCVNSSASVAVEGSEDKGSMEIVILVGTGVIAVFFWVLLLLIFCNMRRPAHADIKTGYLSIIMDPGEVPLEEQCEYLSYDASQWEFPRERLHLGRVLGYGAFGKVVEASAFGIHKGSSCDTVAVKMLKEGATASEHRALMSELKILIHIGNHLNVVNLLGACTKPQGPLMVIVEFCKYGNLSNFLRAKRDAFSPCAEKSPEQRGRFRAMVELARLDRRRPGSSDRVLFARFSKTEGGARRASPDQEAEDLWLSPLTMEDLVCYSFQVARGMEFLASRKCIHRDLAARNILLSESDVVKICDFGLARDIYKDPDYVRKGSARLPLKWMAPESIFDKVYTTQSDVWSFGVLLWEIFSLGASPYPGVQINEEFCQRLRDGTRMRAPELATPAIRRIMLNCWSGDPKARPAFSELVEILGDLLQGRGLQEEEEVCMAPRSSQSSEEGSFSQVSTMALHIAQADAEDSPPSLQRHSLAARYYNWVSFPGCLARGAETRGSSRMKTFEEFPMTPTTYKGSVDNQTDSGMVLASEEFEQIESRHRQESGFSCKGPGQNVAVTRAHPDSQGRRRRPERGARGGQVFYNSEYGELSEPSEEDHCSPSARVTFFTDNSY
Chain of Cyclin-dependent kinase-like 1 (Homo sapiens) (Q00532 whole entry, the tested form may be a part): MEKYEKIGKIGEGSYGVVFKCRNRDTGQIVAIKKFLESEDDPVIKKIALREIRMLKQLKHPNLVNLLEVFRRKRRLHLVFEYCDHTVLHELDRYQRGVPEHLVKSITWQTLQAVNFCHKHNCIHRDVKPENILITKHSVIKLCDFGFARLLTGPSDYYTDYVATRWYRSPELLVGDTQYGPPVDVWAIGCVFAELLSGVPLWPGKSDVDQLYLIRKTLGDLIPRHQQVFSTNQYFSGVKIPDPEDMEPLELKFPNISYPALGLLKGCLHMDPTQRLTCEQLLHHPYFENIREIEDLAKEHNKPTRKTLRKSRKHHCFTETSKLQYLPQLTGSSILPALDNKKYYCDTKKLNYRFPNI

C=CC(=O)Nc1ccccc1Nc1nc(Nc2ccc(N3CCN(C)CC3)cc2)ncc1C(=O)Nc1c(C)cccc1Cl
Activity [1]: 100% | Activity [2]: 100% | Activity [3]: 92% | Activity [4]: 77% | Activity [5]: 100% | Activity [6]: 100% | Activity [7]: 90% | Activity [8]: 100% | Activity [9]: 100% | Activity [10]: 97% | Activity [11]: 100% | Activity [12]: 100% | Activity [13]: 7.3% | Activity [14]: 100% | Activity [15]: 68% | Activity [16]: 100% | Activity [17]: 100% | Activity [18]: 90% | Activity [19]: 72% | Activity [20]: 100% | Activity [21]: 100%
